ChEMBL document CHEMBL5316274 (J Med Chem, 2023)
Calls of active or inactive are those of the source. No cut-off for these calls is given here.

Columns and labels:
[1] = target: T1, Mu-type opioid receptor (Mus musculus, UniProt P42866); assay: Binding affinity to mouse mu opioid receptor expressed in CHO cell membrane assessed as inhibition constant incubated for 1.5 hrs by competitive radioligand binding assay; format: cell membranes
[2] = target: Kappa-type opioid receptor (Mus musculus, UniProt P33534); assay: Binding affinity to mouse kappa opioid receptor expressed in CHO cell membrane assessed as inhibition constant incubated for 1.5 hrs by competitive radioligand binding assay; format: cell membranes
[3] = species on record: Mus musculus; assay: Selectivity ratio, ratio of Ki for binding affinity to mouse kappa opioid receptor expressed in CHO cell membrane to Ki for binding affinity to mouse mu opioid receptor expressed in CHO cell membrane
[4] = Selectivity ratio, ratio of Ki for binding affinity to human delta opioid receptor expressed in CHO cell membrane to Ki for binding affinity to mouse mu opioid receptor expressed in CHO cell membrane
[5] = target: T1, Mu-type opioid receptor; assay: Binding affinity to mouse mu opioid receptor expressed in CHO cell membrane assessed as [35S]GTPgammaS binding incubated for 1.5 hrs by liquid scintillation counter analysis; format: cell membranes
In short: (§1)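 MOR [35S]GTPγS functional assay in MOR-CHO membranes (Bmax about 2.5–4 pmol/mg). Efficacy is expressed as % of the maximal stimulation by full agonist DAMGO.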

[6] = target: Mu-type opioid receptor (Mus musculus) (UniProt P42866); assay: Binding affinity to mouse mu opioid receptor expressed in CHO cell membrane assessed as stimulation of [35S]-GTPgammaS binding by measuring maximal efficacy incubated for 1.5 hrs by scintillation spectroscopy analysis relative DAMGO; format: cell membranes; in short: as §1
[7] = tested on: Mus musculus; assay: Antinociceptive activity in Swiss Webster mouse assessed as inhibition of morphine induced latency to tail withdrawal at 10 mg/kg, sc preincubated for 5 mins followed by morphine addition and measured after 20 mins by warm water tail immersion assay; format: functional, organism-based; conditions: time 25.0 min
In short: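 Male Swiss-Webster mice (n = 5). Compound is given s.c. at time 0 (10 mg/kg in the single-dose screen, a dose range for AD50), and morphine 10 mg/kg follows 5 min later. Tail flick is tested in 56 ± 0.1 °C water 20 min after morphine and scored as % MPE. Saline and morphine alone are the controls.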

| Structure (SMILES) | Ki [1] [nM] | Ki [2] [nM] | Ratio Ki [3] | Ratio Ki [4] | EC50 [5] [nM] | Emax [6] [%] | Activity [7] | Emax ([6]; filed as modulator) [%] |
| --- | --- | --- | --- | --- | --- | --- | --- | --- |
| Cc1cc2cccc(C(=O)N[C@@H]3CC[C@@]4(O)[C@H]5Cc6ccc(O)c7c6[C@@]4(CCN5CC4CC4)[C@H]3O7)c2[nH]1 | 0.31 | 0.8 | 2.6 | 51.1 | 1.51 | 21.8 | inactive |  |
| O=C(N[C@@H]1CC[C@@]2(O)[C@H]3Cc4ccc(O)c5c4[C@@]2(CCN3CC2CC2)[C@H]1O5)c1cccc2cc(Br)[nH]c12 | 0.35 | 0.46 | 1.3 | 8.8 | 0.88 | 36.2 | inactive |  |
| CC(C)c1c[nH]c2c(C(=O)N[C@H]3CC[C@@]4(O)[C@H]5Cc6ccc(O)c7c6[C@@]4(CCN5CC4CC4)[C@H]3O7)cccc12 | 2.78 | 11 | 4 | 9.3 | 2.48 | 8.37 | inactive |  |
| O=C(N[C@@H]1CC[C@@]2(O)[C@H]3Cc4ccc(O)c5c4[C@@]2(CCN3CC2CC2)[C@H]1O5)c1cccc2c(-c3ccccc3)c[nH]c12 | 1.46 | 26.1 | 17.9 | 33.8 | 1.78 | 8.47 | inactive |  |
| O=C(N[C@H]1CC[C@@]2(O)[C@H]3Cc4ccc(O)c5c4[C@@]2(CCN3CC2CC2)[C@H]1O5)c1cccc2cc(-c3ccccc3)[nH]c12 | 2.45 | 6.42 | 2.6 |  | 2.07 | 7.44 | inactive |  |
| O=C(N[C@@H]1CC[C@@]2(O)[C@H]3Cc4ccc(O)c5c4[C@@]2(CCN3CC2CC2)[C@H]1O5)c1cccc2c(C3CCCCC3)c[nH]c12 | 5.57 | 41.7 | 7.5 | 11.5 | 20.8 | 6.23 | inactive |  |
| O=C(N[C@@H]1CC[C@@]2(O)[C@H]3Cc4ccc(O)c5c4[C@@]2(CCN3CC2CC2)[C@H]1O5)c1cccc2c(Br)c[nH]c12 | 0.7 | 1.08 | 1.6 | 16.7 | 1.05 |  |  | 70.4 |
| O=C(N[C@H]1CC[C@@]2(O)[C@H]3Cc4ccc(O)c5c4[C@@]2(CCN3CC2CC2)[C@H]1O5)c1cccc2c(-c3ccccc3)c[nH]c12 | 2.37 | 13.4 | 5.7 | 6.3 | 1.85 | 5.57 | inactive |  |
| Cc1c[nH]c2c(C(=O)N[C@H]3CC[C@@]4(O)[C@H]5Cc6ccc(O)c7c6[C@@]4(CCN5CC4CC4)[C@H]3O7)cccc12 | 0.69 | 4.2 | 6.1 | 20.1 | 2.68 | 15.7 | Active |  |
| O=Cc1c[nH]c2c(C(=O)N[C@H]3CC[C@@]4(O)[C@H]5Cc6ccc(O)c7c6[C@@]4(CCN5CC4CC4)[C@H]3O7)cccc12 | 0.25 | 2.82 | 11.3 | 47.5 | 0.89 | 8.24 | inactive |  |
| CC(=O)c1c[nH]c2c(C(=O)N[C@@H]3CC[C@@]4(O)[C@H]5Cc6ccc(O)c7c6[C@@]4(CCN5CC4CC4)[C@H]3O7)cccc12 | > 50 | 15.6 |  |  | 204 | 10.9 | inactive |  |
| O=C(N[C@@H]1CC[C@@]2(O)[C@H]3Cc4ccc(O)c5c4[C@@]2(CCN3CC2CC2)[C@H]1O5)c1cccc2c(C3CCCC3)c[nH]c12 | 1.45 | 10.8 | 7.5 | 6.8 |  | 21.3 | inactive |  |
| O=C(N[C@H]1CC[C@@]2(O)[C@H]3Cc4ccc(O)c5c4[C@@]2(CCN3CC2CC2)[C@H]1O5)c1cccc2c(C3CCCC3)c[nH]c12 | 2.66 | 21.1 | 7.9 | 10.6 | 2.05 | 12.3 | inactive |  |
| O=C(N[C@H]1CC[C@@]2(O)[C@H]3Cc4ccc(O)c5c4[C@@]2(CCN3CC2CC2)[C@H]1O5)c1cccc2c(C3CCCCC3)c[nH]c12 | 2.11 | 9.65 | 4.6 | 8.9 | 2.62 | 20.5 | inactive |  |
| O=C(N[C@H]1CC[C@@]2(O)[C@H]3Cc4ccc(O)c5c4[C@@]2(CCN3CC2CC2)[C@H]1O5)c1cccc2c([N+](=O)[O-])c[nH]c12 | 1.07 | 9.84 |  |  | 2.32 | 11.3 | inactive |  |
| CC(=O)c1c[nH]c2c(C(=O)N[C@H]3CC[C@@]4(O)[C@H]5Cc6ccc(O)c7c6[C@@]4(CCN5CC4CC4)[C@H]3O7)cccc12 | 0.43 |  | 14.9 | 25.4 | 5.21 | 9.81 | inactive |  |
| O=C(N[C@H]1CC[C@@]2(O)[C@H]3Cc4ccc(O)c5c4[C@@]2(CCN3CC2CC2)[C@H]1O5)c1cccc2cc(Cl)[nH]c12 | 0.65 | 2.73 | 4.2 | 2.8 | 1.82 | 14.8 |  |  |
| O=C(N[C@H]1CC[C@@]2(O)[C@H]3Cc4ccc(O)c5c4[C@@]2(CCN3CC2CC2)[C@H]1O5)c1cccc2c(Cl)c[nH]c12 | 0.98 | 5.96 | 6.1 | 37.9 | 3.67 | 13.2 | inactive |  |
| CC(=O)Nc1c[nH]c2c(C(=O)N[C@H]3CC[C@@]4(O)[C@H]5Cc6ccc(O)c7c6[C@@]4(CCN5CC4CC4)[C@H]3O7)cccc12 | 0.23 | 2.1 | 9.4 | 23 | 1.48 | 9.97 | inactive |  |
| O=C(N[C@H]1CC[C@@]2(O)[C@H]3Cc4ccc(O)c5c4[C@@]2(CCN3CC2CC2)[C@H]1O5)c1cccc2cc(Br)[nH]c12 | 0.48 | 1.5 | 3.1 | 14 |  | 13.3 | Active |  |
| CC(C)c1c[nH]c2c(C(=O)N[C@@H]3CC[C@@]4(O)[C@H]5Cc6ccc(O)c7c6[C@@]4(CCN5CC4CC4)[C@H]3O7)cccc12 | 0.89 | 0.98 | 1.1 | 22.2 | 1.73 | 36.2 | inactive |  |
| N#Cc1cc2cccc(C(=O)N[C@@H]3CC[C@@]4(O)[C@H]5Cc6ccc(O)c7c6[C@@]4(CCN5CC4CC4)[C@H]3O7)c2[nH]1 | 0.73 | 1.66 | 2.3 | 16.5 | 3.78 | 21.3 |  |  |
| N#Cc1c[nH]c2c(C(=O)N[C@H]3CC[C@@]4(O)[C@H]5Cc6ccc(O)c7c6[C@@]4(CCN5CC4CC4)[C@H]3O7)cccc12 | 0.87 | 5.46 |  | 14 | 2.54 | 11.4 | inactive |  |
| O=Cc1c[nH]c2c(C(=O)N[C@@H]3CC[C@@]4(O)[C@H]5Cc6ccc(O)c7c6[C@@]4(CCN5CC4CC4)[C@H]3O7)cccc12 | 0.69 | 4.03 | 5.8 | < 35.1 | 1.19 | 21.3 | inactive |  |
| CC(=O)Nc1c[nH]c2c(C(=O)N[C@@H]3CC[C@@]4(O)[C@H]5Cc6ccc(O)c7c6[C@@]4(CCN5CC4CC4)[C@H]3O7)cccc12 | 0.27 | 6.52 | 24.4 | 116 | 0.88 | 8.84 | inactive |  |
| N#Cc1c[nH]c2c(C(=O)N[C@@H]3CC[C@@]4(O)[C@H]5Cc6ccc(O)c7c6[C@@]4(CCN5CC4CC4)[C@H]3O7)cccc12 | 0.38 | 1 | 2.7 | 67.4 | 3.07 | 38.8 | inactive |  |
| O=C(N[C@@H]1CC[C@@]2(O)[C@H]3Cc4ccc(O)c5c4[C@@]2(CCN3CC2CC2)[C@H]1O5)c1cccc2cc(Cl)[nH]c12 | 0.63 | 1.28 | 2 | 3.8 | 1.4 | 38.5 |  |  |
| N#Cc1cc2cccc(C(=O)N[C@H]3CC[C@@]4(O)[C@H]5Cc6ccc(O)c7c6[C@@]4(CCN5CC4CC4)[C@H]3O7)c2[nH]1 | 0.87 | 7.1 | 8.2 |  | 3.58 | 14.4 | inactive |  |
